Data taken from ChEMBL document CHEMBL4196224, “Novel Hypoxia-Inducible Factor 1α (HIF-1α) Inhibitors for Angiogenesis-Related Ocular Diseases: Discovery of a Novel Scaffold via Ring-Truncation Strategy” (J Med Chem, 2018).
The source made the active and inactive calls.

Legend:
[1] = biological target: T1, Hypoxia-inducible factor 1-alpha (Homo sapiens, UniProt Q16665); test: Inhibition of HIF-1alpha in human HRE-A549 cells pre-incubated for 1 hr before exposure to hypoxia for 24 hrs by HRE-luciferase reporter gene assay; format: cell-based
How it was run: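 A549 cells stably carrying an HRE-luciferase reporter (G418 600 μg/mL selection), kept in DMEM/10% FBS and grown to 80-90% confluence. Serum withdrawn overnight, compound added 1 h before 24 h hypoxia (1% O2, 5% CO2, 94% N2, 37 °C). Luciferase read by luminometer. IC50 is the mean of three independent experiments with standard error.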
Target sequence in this assay (Q16665 whole entry): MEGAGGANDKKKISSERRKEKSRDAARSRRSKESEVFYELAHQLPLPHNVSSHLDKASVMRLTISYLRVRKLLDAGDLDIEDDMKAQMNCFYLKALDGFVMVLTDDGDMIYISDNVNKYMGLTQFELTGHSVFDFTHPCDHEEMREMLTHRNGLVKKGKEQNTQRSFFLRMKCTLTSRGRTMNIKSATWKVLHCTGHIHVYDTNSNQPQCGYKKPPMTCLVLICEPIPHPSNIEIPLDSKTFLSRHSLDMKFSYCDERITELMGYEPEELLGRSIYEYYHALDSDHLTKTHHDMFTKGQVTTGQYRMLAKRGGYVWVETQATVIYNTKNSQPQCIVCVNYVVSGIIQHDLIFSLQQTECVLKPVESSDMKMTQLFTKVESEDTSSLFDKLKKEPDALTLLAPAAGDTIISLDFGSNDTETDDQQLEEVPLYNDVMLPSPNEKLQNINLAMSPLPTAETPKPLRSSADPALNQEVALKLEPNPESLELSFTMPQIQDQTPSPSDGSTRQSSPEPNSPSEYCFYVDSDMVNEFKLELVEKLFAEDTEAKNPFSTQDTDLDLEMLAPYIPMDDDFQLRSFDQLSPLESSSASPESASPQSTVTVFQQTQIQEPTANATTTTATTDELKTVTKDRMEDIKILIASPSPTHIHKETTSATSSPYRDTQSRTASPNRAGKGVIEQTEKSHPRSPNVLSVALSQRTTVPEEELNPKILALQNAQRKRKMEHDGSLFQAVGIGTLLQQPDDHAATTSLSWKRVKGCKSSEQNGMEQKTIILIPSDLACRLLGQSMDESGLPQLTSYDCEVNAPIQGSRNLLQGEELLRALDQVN

[2] = system: Mus musculus; test: Suppression of hypoxia-mediated retinal neovascularization in mouse model of oxygen-induced retinopathy assessed as reduction in retinal neovascular tufts at 100 nM dosed via intravitreal route; format: functional, organism-based
How it was run: (§1)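 Newborn mice held in 75% ± 0.5% O2 from P7 to P12. Intravitreal injection of compound or PBS at P14 (n = 6). Retinas whole-mounted at P17 and stained with isolectin B4-594. Neovascular tuft area per retina measured by image analysis; mean ± SEM.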

[3] = Aqueous solubility of the compound in DPBS incubated for 24 hrs by LC/MS/MS method relative to SH-1242; format: physicochemical; details: buffer
[4] = system: HUVEC; test: Antiangiogenic activity in HUVEC exposed to human HeLa cells derived conditioned media assessed as inhibition of hypoxia-induced [3H]-thymidine incorporation at 100 nM incubated for 24 hrs by liquid scintillation counting assay; format: functional, cell-based
How it was run: (§2)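 Conditioned medium from RPE or HeLa cells grown in M199 with 1% FBS under hypoxia ± compound, passed through a 3 kDa cut-off filter. Proliferation: 5 x 10^3 endothelial cells on gelatin, 24 h, then CM 24 h; [3H]-thymidine incorporation, DNA solubilized in 0.2 N NaOH/0.1% SDS, scintillation counting. Migration: 1 x 10^5 cells in Transwell upper well over CM, 4 h, H&E stain, migrated cells counted. Tube formation: 2 x 10^5 cells on Matrigel in CM, 20 h, tube length measured in 5 random fields (x100).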

[5] = system: HUVEC; test: Antiangiogenic activity in HUVEC exposed to human HeLa cells derived conditioned media assessed as inhibition of hypoxia-induced cell migration at 100 nM incubated for 4 hrs by H and E staining based inverted phase contrast microscopy; format: functional; how it was run: as §2
[6] = system: HUVEC; test: Antiangiogenic activity in HUVEC exposed to human HeLa cells derived conditioned media assessed as inhibition of hypoxia-induced cell tube formation at 100 nM incubated for 20 hrs; format: functional, cell-based; how it was run: as §2
[7] = system: Mus musculus; test: Suppression of hypoxia-mediated retinal neovascularization in mouse model of oxygen-induced retinopathy assessed as reduction in retinal neovascular tufts at 1 uM dosed via intravitreal route; format: functional, organism-based; how it was run: as §1
[8] = biological target: T1, Hypoxia-inducible factor 1-alpha; test: Inhibition of HIF-1alpha in human A549 cell lysates assessed as reduction in Hsp90 and HIF-1alpha interaction at 1.25 uM in presence of ATP for 30 mins at 37 degC by immunoprecipitation and immunoblotting assay
How it was run: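 Lysate from A549 cells exposed to 100 μM CoCl2 for 5 h, incubated with compound ± 20 mM ATP for 30 min at 37 °C. HIF-1α immunoprecipitated overnight at 4 °C, then protein G-agarose 2 h at 4 °C. Complex boiled in Laemmli buffer, run on 6% SDS-PAGE, blotted for HSP90.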
Target sequence in this assay (Q16665 whole entry, looked up): as the sequence (Q16665 whole entry) above

[9] = organism: Homo sapiens; test: Antiangiogenic activity in HRMEC exposed to human RPE cells derived conditioned media assessed as inhibition of hypoxia-induced [3H]-thymidine incorporation at 100 nM incubated for 24 hrs by liquid scintillation counting assay; format: functional; how it was run: as §2
[10] = organism: Homo sapiens; test: Antiangiogenic activity in HRMEC exposed to human RPE cells derived conditioned media assessed as inhibition of hypoxia-induced cell migration at 100 nM incubated for 4 hrs by H and E staining based inverted phase contrast microscopy; format: functional; how it was run: as §2
[11] = organism: Homo sapiens; test: Antiangiogenic activity in HRMEC exposed to human RPE cells derived conditioned media assessed as inhibition of hypoxia-induced tube formation at 100 nM incubated for 20 hrs; format: functional; how it was run: as §2
[12] = system: Mus musculus; test: Suppression of hypoxia-mediated retinal neovascularization in mouse model of oxygen-induced retinopathy assessed as reduction in retinal neovascular tufts at 100 nM dosed via intravitreal route relative to SH-1242; format: functional, organism-based; how it was run: as §1
[13] = biological target: T1, Hypoxia-inducible factor 1-alpha; test: Induction of HIF-1alpha destabilization in human HCT116 cells under hypoxic conditions at 100 nM by Western blot method
Target sequence in this assay (Q16665 whole entry, looked up): as the sequence (Q16665 whole entry) above

[14] = biological target: T1, Hypoxia-inducible factor 1-alpha; test: Induction of HIF-1alpha destabilization in human HCT116 cells under hypoxic conditions assessed as reduction in hypoxia-induced VEGFA mRNA expression at 100 nM
Target sequence in this assay (Q16665 whole entry, looked up): as the sequence (Q16665 whole entry) above

[15] = biological target: T1, Hypoxia-inducible factor 1-alpha; test: Induction of HIF-1alpha destabilization in human HCT116 cells under hypoxic conditions assessed as reduction in hypoxia-induced VEGF production at 100 nM by ELISA
Target sequence in this assay (Q16665 whole entry, looked up): as the sequence (Q16665 whole entry) above

Row | IC50 [1] | Structure (SMILES) | other results
1 | 1020 nM | COc1c(C(=O)Cc2ccc(F)cc2)ccc2c1C=CC(C)(C)O2 | –
2 | 8880 nM | COc1ccc(CC(O)c2ccc3c(c2OC)C=CC(C)(C)O3)cc1OC (stereo unspecified) | –
3 | 5250 nM | CCN(C(=O)c1ccc2c(c1OC)C=CC(C)(C)O2)c1ccc(OC)c(OC)c1 | –
4 | 940 nM | COc1c(C(=O)Cc2ccccc2O)ccc2c1C=CC(C)(C)O2 | –
5 | 12000 nM | COc1ccc(C(Cc2ccccc2)C(=O)c2ccc3c(c2OC)C=CC(C)(C)O3)cc1OC (stereo unspecified) | –
6 | 2040 nM | COc1ccc(NC(=O)c2ccc3c(c2OC)C=CC(C)(C)O3)cc1OC | –
7 | 100 nM | COc1c(C(=O)Cc2ccccc2F)ccc2c1C=CC(C)(C)O2 | –
8 | 790 nM | COc1c(C(=O)Cc2ccc(O)cc2)ccc2c1C=CC(C)(C)O2 | –
9 | – | COc1ccc([C@H](C)C(=O)c2ccc(NCc3ccc(C#N)cc3)cc2OC)cc1OC | Activity [2]: Active
10 | 1360 nM | COc1ccc(C(C)C(=O)c2ccc3c(c2OC)C=CC(C)(C)O3)cc1OC (racemic) | –
11 | 1440 nM | COc1c(C(=O)Cc2cccc(O)c2)ccc2c1C=CC(C)(C)O2 | –
12 | 1270 nM | COc1c(C(=O)Cc2ccc(F)c(F)c2)ccc2c1C=CC(C)(C)O2 | –
13 | 3210 nM | COc1ccccc1CC(=O)c1ccc2c(c1OC)C=CC(C)(C)O2 | –
14 | 360 nM | COc1c(C(=O)Cc2cccc(F)c2)ccc2c1C=CC(C)(C)O2 | –
15 | 1330 nM | COc1c(C(=O)Cc2ccc3c(c2)OCCO3)ccc2c1C=CC(C)(C)O2 | –
16 | 3150 nM | COc1ccc(N(C)C(=O)c2ccc3c(c2OC)C=CC(C)(C)O3)cc1OC | –
17 | – | COc1ccc(C(C)C(=O)c2ccc(N3CCCCC3)cc2OC)cc1OC (racemic) | fold change (FC) [3]: 93; Activity [4]: Active; Activity [5]: Active; Activity [6]: Active; Activity [2]: Active; Activity [7]: Active

Row | IC50 [1] | Structure (SMILES) | other results
18 | 8450 nM | C=CCC(C(=O)c1ccc2c(c1OC)C=CC(C)(C)O2)c1ccc(OC)c(OC)c1 (stereo unspecified) | –
19 | – | COc1ccc([C@@H](C)C(=O)c2ccc(NCc3ccc(C#N)cc3)cc2OC)cc1OC | Activity [2]: Active
20 | 3410 nM | COc1c(C(=O)Cc2ccc3c(c2)OCO3)ccc2c1C=CC(C)(C)O2 | –
21 | 2610 nM | COc1ccc(C(C)C(=O)c2ccc(N3CCCC3)cc2)cc1OC (racemic) | –
22 | – | COc1ccc(C(C)C(=O)c2ccc(NCc3ccc(C#N)cc3)cc2OC)cc1OC (racemic) | fold change (FC) [3]: 17; Activity [4]: Active; Activity [5]: Active; Activity [6]: Active; inhibition [8]: Active; Activity [9]: Active; Activity [10]: Active; Activity [11]: Active; Activity [12]: Active; Activity [13]: Active; Activity [14]: Active; Activity [15]: Active
23 | > 15000 nM | COc1ccc(C(C)C(=O)c2ccc(N(C)C)cc2OC)cc1OC (racemic) | –
24 | > 15000 nM | COc1ccc(C(=O)C(C)c2ccc(OC)c(OC)c2)c(OC)c1 (racemic) | –
25 | 3040 nM | COc1ccc(CC(OC(C)=O)c2ccc3c(c2OC)C=CC(C)(C)O3)cc1OC (stereo unspecified) | –
26 | 2150 nM | COc1ccc(CC(=O)c2ccc3c(c2OC)C=CC(C)(C)O3)cc1OC | Activity [2]: Active; Activity [7]: Active
27 | 820 nM | COc1cccc(CC(=O)c2ccc3c(c2OC)C=CC(C)(C)O3)c1 | –
28 | 6350 nM | COc1ccc(C(F)C(=O)c2ccc3c(c2OC)C=CC(C)(C)O3)cc1OC (stereo unspecified) | –
29 | 2880 nM | COc1c(C(=O)Cc2ccc(Cl)c(Cl)c2)ccc2c1C=CC(C)(C)O2 | –
30 | > 15000 nM | COc1ccc(C(C)C(=O)c2ccc(O)cc2OC)cc1OC (racemic) | –
31 | 10800 nM | COc1ccc(N(Cc2ccccc2)C(=O)c2ccc3c(c2OC)C=CC(C)(C)O3)cc1OC | –
32 | 6210 nM | COc1ccc(CC(=O)c2ccc3c(c2OC)C=CC(C)(C)O3)cc1 | –
33 | 880 nM | COc1c(C(=O)Cc2ccccc2)ccc2c1C=CC(C)(C)O2 | –
